Tn7 DDE FP – inhibitors of Tn7 peptide binding to fibrin DD(E), primary screen, biochemical, fluorescence polarization, human fibrin, Tn7 probe. Fibrinogen beta chain (Homo sapiens), P02675. FP displacement of FITC-Tn7 peptide from fibrin DD(E); 0% = median of compound wells per plate. inhibition, % at 8.3 µM. 370,000 compounds, 0.13% hits. AID 720508, 2013;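 active = inhibition above the mean of compounds falling within the control limits plus 3 SD of them, cut at about 14% in these data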;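 note: 0% = plate median of compound wells and 100% = 10 µM Aha-Tn7 peptide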
Target sequence (P02675 whole entry, looked up): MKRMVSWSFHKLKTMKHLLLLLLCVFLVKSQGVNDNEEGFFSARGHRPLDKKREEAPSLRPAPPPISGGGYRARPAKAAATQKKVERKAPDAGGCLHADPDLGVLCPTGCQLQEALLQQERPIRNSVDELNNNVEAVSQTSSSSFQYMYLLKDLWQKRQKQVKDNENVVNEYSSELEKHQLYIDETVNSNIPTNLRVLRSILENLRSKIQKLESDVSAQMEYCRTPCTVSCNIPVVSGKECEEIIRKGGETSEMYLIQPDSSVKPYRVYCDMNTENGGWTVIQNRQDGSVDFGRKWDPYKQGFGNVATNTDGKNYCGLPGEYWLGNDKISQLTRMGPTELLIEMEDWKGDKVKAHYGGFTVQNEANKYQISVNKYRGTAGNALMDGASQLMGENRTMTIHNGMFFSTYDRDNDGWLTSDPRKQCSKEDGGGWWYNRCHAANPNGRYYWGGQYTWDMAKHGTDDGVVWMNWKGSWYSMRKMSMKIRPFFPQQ
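Assay system: Fibrin-DD(E) protein isolated from polymerized human fibrin clots; read-out basis: percent inhibition; medium: Tris/NaCl/CaCl2 buffer, pH 7.8; signal: FP measurement; incubation: 10 min plus 3 h, room temperature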
NRP1-CendR mod – modulators of CendR peptide binding to NRP-1, primary screen, biochemical, fluorescence polarization, uHTS; AID 602438, 2012; Neuropilin-1 (Homo sapiens), O14786; 360,000 compounds, 0.85% hits; inhibition, % at 25 µM; FAM-RPARPAR peptide binding to NRP-1;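 active = inhibition or corrected inhibition above about 18%, plus a signal ratio from 0.5 to 1.5, limit read from the data, passing the limit was not always enough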
Tn6 DDE FP – inhibitors of Tn6 peptide binding to fibrin DD(E), primary screen, biochemical, fluorescence polarization, human fibrin, Tn6 probe; Fibrin DD(E) TRITC-Tn6 fluorescence polarization displacement; Fibrinogen beta chain (Homo sapiens), P02675; AID 720509, 2013; 370,000 compounds, 0.21% hits; inhibition, % at 8.3 µM;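 active = inhibition above a per-campaign cutoff: mean of compounds within control limits plus 3 SD, cut at about 15% in these data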;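 note: 0% = median of all compound wells on the plate and 100% = blocking peptide control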
aDG glyco act – activators of alpha-DG glycosylation, primary screen, uHTS, Pro5-aDG cells, AlphaScreen; alpha-DG glycosylation AlphaScreen (IIH6); 0% Pro5, 100% B10-LARGE cell signal; activation, % at 10 µM; 360,000 compounds, 0.22% hits;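 active = activation of at least 8% versus controls, or a plate z-score of at least 8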;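 note: Pro5 are CHO cells carrying HIG-tagged alpha-DG that lacks glycosylation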
aDG glyco conf – alpha-DG glycosylation enhancers, retest, confirmation, single concentration, Pro5-aDG cells; AID 651671, 2012; activation, % at 10 µM (by protocol); IIH6 AlphaLISA; scaled to LARGE-overexpressing B10 cells as 100%; shares compounds with aDG glyco act; 600 compounds, 17% hits;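 active = activation of at least 7% in one or more replicates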;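 note: cells exposed to compound for two days before detection; 0% = DMSO-treated Pro5 cells and 100% = DMSO-treated B10-LARGE cells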
* = called active by the depositor; · = no result given. Shown are actives, neighbours in structure and some others; about 1.3% of the full set was active somewhere.

SMILES	Tn7 DDE FP	NRP1-CendR mod	Tn6 DDE FP	aDG glyco act	aDG glyco conf
COc1ccc(N2CCN(C(=S)NCCc3ccccc3)CC2)cc1	-6	1	10	0	·
Cc1ccc(C(=O)N2CCC[C@@H]2C(=O)N2CCC[C@@H]2C(=O)NCc2ccccc2)cc1	9	·	3	·	·
CCCNC(=O)N1CC[C@H]2[C@@H]1c1cc(-c3ccc(F)cc3)ccc1N(C)[C@H]2CO	-1	·	0	·	·
N#Cc1ccccc1Cn1c(=O)n(-c2ccc(CC(=O)NCc3ccco3)cc2)c(=O)c2sccc21	1	-4	-2	10*	0
O=C(NC1CCC1)O[C@H]1CC[C@@]23CCCN2C(=O)CCC[C@H]3C1	0	·	6	·	·
C#CCOCCOCCOCCNc1nc(N2CCN(C(=O)[C@H](CCCCN)n3cc([C@@H](N)[C@H](C)CC)nn3)CC2)nc(N2CCN(C(=O)[C@H](CCCCN)n3cc([C@@H](N)CC(N)=O)nn3)CC2)n1	-6	14	1	0	·
COc1ccc2oc(C(=O)OCC(=O)N3CCC(C)CC3)c(C)c2c1	-7	13	-1	0	·
CCC(C(=O)NCc1ccco1)N(C(=O)CNS(=O)(=O)c1ccc(F)cc1)c1ccccc1F (configuration not stated)	4	16	-5	3.5*	-1
CCOC(=O)C(/C(N)=N/C(=O)Nc1ccccc1)=C(\C)O	0	-4	-6	2.9*	-1
CC(C)(C)c1ccc(-c2cc(N)n[nH]2)cc1	-2	-9	-2	9.7*	0
CCCCc1c(-c2ccccc2OC)ncn1Cc1cccc(-c2ccccc2)c1	0	1	1	11*	1
CC1CCCN(CCCNC(=O)c2ccc3c(c2)N(Cc2ccc(F)cc2)C(=O)c2ccccc2S3=O)C1 (configuration not stated)	-1	5	2	1	·
COC(=O)c1sccc1NC(=O)c1ccccc1	-1	-4	-6	0	·
O=C1SCCN1N=Cc1ccc([N+](=O)[O-])o1	0	-2	2	7.2*	3.5*
Cc1cc(CNC(=O)COc2cc(F)ccc2[N+](=O)[O-])c2ccccc2n1	-8	-17	-7	8.2*	-1
CCN(CC)CCn1c(=N)n(CC(=O)c2ccc(C)cc2)c2ccccc21	-2	0	7	3.8*	11*
OCc1ccccc1CNCc1ccccc1	5	-6	1	0	·
COc1ccc2sc(/C=C/c3ccccc3O)[n+](C)c2c1	-10	-181	-13	11*	1
CC(=O)NCCNc1nc(NCc2cccs2)nc2ccsc12	6	-2	-2	0	·
CS(=O)(=O)c1ccc(Nc2nc(C(N)Cc3ccc(Cl)cc3)cs2)cc1 (configuration not stated)	-2	33*	-4	24*	11*
Cc1cc2c(cc1C)C(=O)C(Br)=C(N)C2=O	-2	5	2	6.1*	-1
COC(=O)C1CCCN(C(=O)C2CCN(S(=O)(=O)c3cccs3)CC2)C1 (configuration not stated)	-8	·	-1	·	·
CCOC(=O)C1CCN(Cc2cc(C(C)C)c(O)c(C(C)C)c2)CC1	2	2	11	6.4*	1
COC(=O)C1=C(C)NC(=S)NC1c1ccc(OC(=O)c2ccco2)cc1 (configuration not stated)	3	4	9	5.3*	2
C#Cc1cccc(NC(=O)CSc2nnc(-c3ccc(C(F)(F)F)cn3)o2)c1	-4	6	8	3.5*	0
SMILES	Tn7 DDE FP	NRP1-CendR mod	Tn6 DDE FP	aDG glyco act	aDG glyco conf
CC(C)(C)c1ccc(C(=O)Nc2ccc(C(=O)NCc3cccnc3)cc2)cc1	-7	-13	7	2.3*	4.5*
O=C(NCc1cccnc1)NC1(c2ccccc2)CC1	-8	-5	6	10*	0
Cc1ccc(NCc2cccc(B(O)O)c2)cc1	-5	5	3	0	·
O=C(Cn1cnc2ccccc21)Nc1ccc(SC(F)F)cc1	-6	5	7	10*	1
CC(=O)N/N=C/c1cc(C)n(-c2ccc(Br)cc2)c1C	3	2	6	0	·
CCOc1ccc(-c2cc(C(=O)NC3CCCCC3)[nH]n2)c(C)c1	-6	4	-1	1	·
CCCCCOc1ccc(/C(C)=N/NC2=NCCN2)cc1	9	10	-3	1.6*	8.6*
CN(C)c1ccc(C(=O)OCC(=O)Nc2ccc(S(N)(=O)=O)cc2)cc1	-3	39*	5	6.0*	-1
O=C(Nc1ccccc1Cl)O[C@@H]1CC[C@@]23CCCN2C(=O)CCC[C@H]3C1	-2	·	-5	·	·
COc1ccc(-n2c(=O)c3ccccc3n(Cc3ccccc3F)c2=O)cc1OC	0	-3	6	1.8*	-1
CCCCNC(=O)NC1CCN(CC(=O)Nc2ccc3c(c2)OCCO3)CC1	1	·	-9	·	·
CC(=O)NC(c1cccc(F)c1)c1nc(-c2ccc(N(C)C)cc2)cs1 (configuration not stated)	-8	13	1	0	·
COc1ccc(NC(=O)C2CCN(C(=O)Cc3ccccc3)CC2)cc1OC	-3	2	7	0	·
C[C@H]1CN([C@@H](C)CO)C(=O)Cc2cc(NC(=O)CCC(F)(F)F)ccc2O[C@H]1CN(C)Cc1ccc(-c2ccccc2)cc1	-2	-4	1	5.7*	0
CN1OC[C@@H]2CN(C(=O)NC3CCCCC3)[C@H](c3ccc(N4CCCCC4)cc3)C[C@@H]21	-4	1	-11	0	·
Cc1cc(O)cc(=O)n1-c1ccc(Cl)c(C(F)(F)F)c1	3	·	-3	·	·
O=C(COc1ccc2c3c(c(=O)oc2c1)CCCC3)NCc1cccnc1	-2	-2	-3	7.0*	0
O=C1O[C@@H](c2ccccc2)C[C@@H](O)C(=O)CCc2ccccc21	2	2	0	0	·
CCOC(=O)C1=CCN(S(=O)(=O)c2cccc(Cl)c2)C1c1ccc(Cl)cc1 (configuration not stated)	6	·	6	·	·
O=C(OCc1ccccc1)N1CCC2CC1c1cc(N3CCCCC3)ccc12 (configuration not stated)	-6	-5	-2	5.9*	-1
Cc1ccc(S(=O)(=O)NC(=O)NCc2ccccn2)cc1	-2	-5	5	51*	-1
O=C(/C=C/c1ccc(Cl)c(Cl)c1)Nc1cccnc1	0	12	-2	3.1*	-1
CC(C)(C)[C@H]1CCC(=O)N([C@H](CSc2ccccc2)Cc2ccccc2)CC1	-9	16	0	0	·
